# PMC9652097 (Computers in Biology and Medicine, 2022)
# Assays:
# SARS-CoV-2 M^pro [1] = target: T1, SARS-CoV-2 M^pro (Severe acute respiratory syndrome coronavirus 2, UniProt P0DTD1); assay: Surface plasmon resonance; type: binding
# [2] = DPPH radical scavenging activity; conditions: 37 °C, 30 min, 517 nm
# In short: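 Tea leaf solvent-extract fractions (petroleum ether, ethyl acetate, methanol, dichloromethane, methanol-water), each tested at several concentrations. Samples mixed 1:1 with 200 μM DPPH in ethanol, incubated 30 min at 37 °C, A517 read. Scavenging % = (1 − [(A_sample − A_blank)/A_control]) × 100, with control = water plus DPPH and blank = sample plus ethanol. Run three times.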
# SARS-CoV-2 M^pro [3] = target: T1, SARS-CoV-2 M^pro; conditions: read-out: IC50 of M^pro inhibition; beyotime enhanced inhibition kit; cited from earlier work
# M^pro = conditions: read-out: IC50 of M^pro inhibition; cited from earlier work
# C. elegans = conditions: cited from earlier work
compound,measurement,setting,value
"Oc1cc(O)c2c(c1)O[C@H](c1ccc(O)c(O)c1)[C@H](O)C2 [EC, (−)-epicatechin]",Kd,SARS-CoV-2 M^pro [1],23.9 µM
O=C1O[C@H]([C@@H](O)CO)C(O)=C1O [VC],IC50 of DPPH free radical scavenging,[2],1.14 µg/mL
CC(C)=CCc1cc(/C=C2\OC(=O)C(c3cc4c(cc3O)OC(C)(C)CC4)=C2O)ccc1O [aspulvinone D],IC50,SARS-CoV-2 M^pro [3],10.3 ± 0.6 µM
CC(C)(O)C1Cc2cc(/C=C3\OC(=O)C(c4cc5c(cc4O)OC(C)(C)C(O)C5)=C3O)ccc2O1 (centres unmarked) [aspulvinone M],IC50,SARS-CoV-2 M^pro [3],9.4 ± 0.6 µM
O=c1c2ccccc2[se]n1-c1ccccc1 [ebselen],IC50,M^pro,0.04 ± 0.004 µM
Zijuanin E,extension of lifespan of C. elegans,C. elegans,67.2%
Zijuanin F,extension of lifespan of C. elegans,C. elegans,56.0%
aspulvinone R,IC50,SARS-CoV-2 M^pro [3],7.7 ± 0.6 µM
